# Calls of active or inactive are those of the source. No cut-off for these calls is given here.
# System: Pseudomonas aeruginosa
# Assay: Inhibition of beta lactamase AmpC in Pseudomonas aeruginosa MUW 700 assessed as potentiation of ceftazidime-induced antibacterial activity by measuring diameter of zone inhibition at 0.3 mg incubated for 18 hrs in presence of 30 ug ceftazidime by CLSI disc diffusion method (Rvb=11 mm)
# Conditions: not given
# Procedure, shortened: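 AmpC combination disc test on Mueller-Hinton agar, following EUCAST guidance and Yagi et al. Inhibition zones were compared between a CAZ-30 disc and a ceftazidime disc plus agent or PBA, each at 0.3 mg per disc. Plates were incubated at 35 °C for 18 h. A zone difference of at least 5 mm was counted as inhibition.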
row,Structure (SMILES),inhibition zone (IZ)
1,C[Si]1(C)OB(O)c2cc3c(c(F)c21)COB3O,16 mm
2,C[Si]1(C)OB(O)c2ccc(F)c(F)c21,14 mm
3,C[Si]1(C)OB(O)c2c(F)c(F)c(F)c(F)c21,11 mm

# System: Klebsiella pneumoniae
# Assay: Inhibition of beta lactamase KPC-2 in Klebsiella pneumoniae 75 assessed as potentiation of meropenem-induced antibacterial activity by measuring meropenem MIC at 16 mg/L incubated for 18 hrs by broth dilution method (reference value: […] mg/L)
# Conditions: not given
row,Structure (SMILES),MIC
1,C[Si]1(C)OB(O)c2cc3c(c(F)c21)COB3O,32 µg/mL
2,C[Si]1(C)OB(O)c2ccc(F)c(F)c21,32 µg/mL
3,C[Si]1(C)OB(O)c2c(F)c(F)c(F)c(F)c21,32 µg/mL

# System: Pichia kudriavzevii
# Assay: Antifungal activity against Candida krusei ATCC 6258 assessed as decrease in fungal cell growth at 0.78 to 12.5 mg/L incubated for 24 hrs by CLSI broth dilution method
# Assay type: functional
# Conditions: ATCC 6258, 24 h
# Procedure, shortened: (§1)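 Yeast broth dilution in RPMI 1640 with 2% glucose, compounds in DMSO. Yeasts pre-grown on Sabouraud dextrose agar. Growth read after 35 °C, 24 h.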
row,Structure (SMILES),MIC
1,C[Si]1(C)OB(O)c2cc3c(c(F)c21)COB3O,> 400 µg/mL
2,C[Si]1(C)OB(O)c2ccc(F)c(F)c21,100 µg/mL
3,C[Si]1(C)OB(O)c2c(F)c(F)c(F)c(F)c21,200 µg/mL

# System: Klebsiella pneumoniae ATCC BAA-1705
# Assay: Inhibition of beta lactamase KPC in Klebsiella pneumoniae ATCC BAA 1705 assessed as potentiation of meropenem-induced antibacterial activity by measuring diameter of zone inhibition at 0.3 mg incubated for 18 hrs in presence of 10 ug meropenem by CLSI disc diffusion method (Rvb=[…] mm)
# Conditions: not given
row,Structure (SMILES),inhibition zone (IZ)
1,C[Si]1(C)OB(O)c2cc3c(c(F)c21)COB3O,12 mm
2,C[Si]1(C)OB(O)c2ccc(F)c(F)c21,14 mm
3,C[Si]1(C)OB(O)c2c(F)c(F)c(F)c(F)c21,13 mm

# System: Enterobacter cloacae
# Assay: Antibacterial activity against Enterobacter cloacae DSM 6234 assessed as fold reduction of MIC in presence of efflux pump inhibitor PAbetaN incubated for 18 hrs by broth microdilution method
# Assay type: functional
# Conditions: not given
# Procedure, shortened: (§2)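 MICs determined with and without PAβN at 50 mg/L in Mueller-Hinton broth containing 1 mM MgSO₄. 2-fold serial dilutions per CLSI. Fold change taken from the paired MICs after 35 °C, 18 h.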
row,Structure (SMILES),fold change (FC)
1,C[Si]1(C)OB(O)c2cc3c(c(F)c21)COB3O,64
2,C[Si]1(C)OB(O)c2ccc(F)c(F)c21,32
3,C[Si]1(C)OB(O)c2c(F)c(F)c(F)c(F)c21,32

# System: Escherichia coli
# Assay: Antibacterial activity against Escherichia coli ATCC 25922 measured after 18 hrs by CLSI broth dilution method
# Assay type: functional
# Conditions: ATCC 25922, 18 h
# Procedure, shortened: (§3)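 Broth MIC in Mueller-Hinton II broth following CLSI, compounds dissolved in DMSO. Strains subcultured twice on tryptic soy agar before testing. Growth read after 35 °C, 18 h.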
row,Structure (SMILES),MIC
1,C[Si]1(C)OB(O)c2cc3c(c(F)c21)COB3O,400 µg/mL
2,C[Si]1(C)OB(O)c2ccc(F)c(F)c21,> 400 µg/mL
3,C[Si]1(C)OB(O)c2c(F)c(F)c(F)c(F)c21,> 400 µg/mL

# System: Klebsiella pneumoniae
# Assay: Inhibition of beta lactamase KPC-3 in Klebsiella pneumoniae 81 assessed as potentiation of ceftazidime-induced antibacterial activity by measuring ceftazidime MIC at 16 mg/L incubated for 18 hrs by broth dilution method (reference value: >[…] mg/L)
# Conditions: not given
row,Structure (SMILES),MIC
1,C[Si]1(C)OB(O)c2cc3c(c(F)c21)COB3O,64 µg/mL
2,C[Si]1(C)OB(O)c2ccc(F)c(F)c21,64 µg/mL
3,C[Si]1(C)OB(O)c2c(F)c(F)c(F)c(F)c21,64 µg/mL

# System: Saccharomyces cerevisiae
# Assay: Antifungal activity against Saccharomyces cerevisiae ATCC 9763 diameter of zone inhibition incubated for 24 hrs by CLSI disc diffusion method
# Assay type: functional
# Conditions: not given
# Procedure, shortened: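 Disc-diffusion run on Mueller-Hinton II agar with 2% glucose and 0.5 mg/L methylene blue, using compounds in DMSO. Yeast was precultured on Sabouraud dextrose agar (24–48 h, 30 °C). Zones read after 24 h at 35 °C.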
row,Structure (SMILES),diameter of the inhibition zone (DIZ)
1,C[Si]1(C)OB(O)c2cc3c(c(F)c21)COB3O,inactive
2,C[Si]1(C)OB(O)c2ccc(F)c(F)c21,30 mm
3,C[Si]1(C)OB(O)c2c(F)c(F)c(F)c(F)c21,35 mm

# System: Escherichia coli
# Assay: Inhibition of beta lactamase KPC-3 in Escherichia coli 82 TR assessed as potentiation of ceftazidime-induced antibacterial activity by measuring ceftazidime MIC at 16 mg/L incubated for 18 hrs by broth dilution method (reference value: […] mg/L)
# Conditions: not given
row,Structure (SMILES),MIC
1,C[Si]1(C)OB(O)c2cc3c(c(F)c21)COB3O,32 µg/mL
2,C[Si]1(C)OB(O)c2ccc(F)c(F)c21,32 µg/mL
3,C[Si]1(C)OB(O)c2c(F)c(F)c(F)c(F)c21,32 µg/mL

# System: not listed separately
# Assay: Cytotoxicity against human MRC5 cells assessed as cell viability at 8 ug/ml incubated for 72 hrs by MTT assay
# Assay type: cell-based
# Conditions: read-out: Activity
# Procedure, shortened: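 MRC-5 pd30 human fibroblasts grown in MEM with 10% FBS, 2 mM L-glutamine, penicillin/streptomycin and 1% non-essential amino acids at 37 °C, 5% CO2. Exponentially growing cells trypsinized and seeded at 8×10^3 cells/well, then dosed 18 h later with 2-fold dilutions (0.5% DMSO final) for 72 h. MTT (1 mg/ml final) added for 1 h at 37 °C, formazan dissolved in DMSO, OD read at 570 nm. Four replicates, expressed as % viable versus control.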
row,Structure (SMILES),"viability at 72 h, 8 ug/ml"
1,C[Si]1(C)OB(O)c2cc3c(c(F)c21)COB3O,105%
2,C[Si]1(C)OB(O)c2ccc(F)c(F)c21,111%

# System: Serratia marcescens
# Assay: Antibacterial activity against Serratia marcescens ATCC 13880 assessed as fold reduction of MIC in presence of efflux pump inhibitor PAbetaN incubated for 18 hrs by broth microdilution method
# Assay type: functional
# Conditions: not given
# Procedure, shortened: as §2
row,Structure (SMILES),fold change (FC)
1,C[Si]1(C)OB(O)c2cc3c(c(F)c21)COB3O,16
2,C[Si]1(C)OB(O)c2ccc(F)c(F)c21,8
3,C[Si]1(C)OB(O)c2c(F)c(F)c(F)c(F)c21,4

# System: Staphylococcus aureus
# Assay: Bactericidal activity against Staphylococcus aureus ATCC 6538P measured after 18 hrs by CLSI broth dilution method
# Assay type: functional
# Conditions: not given
# Procedure, shortened: (§4)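 Strains stored at -80 °C and subcultured twice on tryptic soy agar before testing. Compounds dissolved in DMSO. […] MBC then determined per CLSI recommendations.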
row,Structure (SMILES),MBC
1,C[Si]1(C)OB(O)c2cc3c(c(F)c21)COB3O,400 µg/mL

# System: Stenotrophomonas maltophilia
# Assay: Antibacterial activity against Stenotrophomonas maltophilia ATCC 13637 assessed as diameter of zone inhibition measured after 18 hrs by CLSI disc diffusion method
# Assay type: functional
# Conditions: not given
# Procedure, shortened: (§5)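 Disc diffusion on Mueller-Hinton II agar. Compounds dissolved in DMSO. Strains stored at -80 °C and subcultured twice on tryptic soy agar before testing. Inhibition zones read after 35 °C, 18 h.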
row,Structure (SMILES),diameter of the inhibition zone (DIZ)
1,C[Si]1(C)OB(O)c2cc3c(c(F)c21)COB3O,14 mm
2,C[Si]1(C)OB(O)c2ccc(F)c(F)c21,13 mm
3,C[Si]1(C)OB(O)c2c(F)c(F)c(F)c(F)c21,25 mm

# System: Candida tropicalis
# Assay: Antifungal activity against Candida tropicalis IBA 171 assessed as decrease in fungal cell growth at 0.78 to 12.5 mg/L incubated for 24 hrs by CLSI broth dilution method
# Assay type: functional
# Conditions: IBA 171, 24 h
# Procedure, shortened: as §1
row,Structure (SMILES),MIC
1,C[Si]1(C)OB(O)c2cc3c(c(F)c21)COB3O,100 µg/mL
2,C[Si]1(C)OB(O)c2ccc(F)c(F)c21,6.25 µg/mL
3,C[Si]1(C)OB(O)c2c(F)c(F)c(F)c(F)c21,1.56 µg/mL

# System: Staphylococcus epidermidis
# Assay: Bactericidal activity against Staphylococcus epidermidis ATCC 12228 measured after 18 hrs by CLSI broth dilution method
# Assay type: functional
# Conditions: ATCC 12228, 18 h
# Procedure, shortened: as §4
row,Structure (SMILES),MBC
1,C[Si]1(C)OB(O)c2cc3c(c(F)c21)COB3O,400 µg/mL

# System: Enterobacter cloacae
# Assay: Antibacterial activity against Enterobacter cloacae DSM 6234 assessed as diameter of zone inhibition measured after 18 hrs by CLSI disc diffusion method
# Assay type: functional
# Conditions: not given
# Procedure, shortened: as §5
row,Structure (SMILES),diameter of the inhibition zone (DIZ)
1,C[Si]1(C)OB(O)c2cc3c(c(F)c21)COB3O,inactive
2,C[Si]1(C)OB(O)c2ccc(F)c(F)c21,inactive
3,C[Si]1(C)OB(O)c2c(F)c(F)c(F)c(F)c21,inactive

# System: Candida albicans
# Assay: Antifungal activity against Candida albicans ATCC 90028 assessed as decrease in fungal cell growth at 0.78 to 12.5 mg/L incubated for 24 hrs by CLSI broth dilution method
# Assay type: functional
# Conditions: ATCC 90028, 24 h
# Procedure, shortened: as §1
row,Structure (SMILES),MIC
1,C[Si]1(C)OB(O)c2cc3c(c(F)c21)COB3O,100 µg/mL
2,C[Si]1(C)OB(O)c2ccc(F)c(F)c21,100 µg/mL
3,C[Si]1(C)OB(O)c2c(F)c(F)c(F)c(F)c21,200 µg/mL

# System: Saccharomyces cerevisiae
# Assay: Antifungal activity against Saccharomyces cerevisiae ATCC 9763 assessed as decrease in fungal cell growth at 0.78 to 12.5 mg/L incubated for 24 hrs by CLSI broth dilution method
# Assay type: functional
# Conditions: ATCC 9763, 24 h
# Procedure, shortened: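 Yeast strain subcultured on Sabouraud dextrose agar for 24–48 h at 30 °C before testing. Compounds dissolved in DMSO.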
row,Structure (SMILES),MIC
1,C[Si]1(C)OB(O)c2cc3c(c(F)c21)COB3O,100 µg/mL
2,C[Si]1(C)OB(O)c2ccc(F)c(F)c21,12.5 µg/mL
3,C[Si]1(C)OB(O)c2c(F)c(F)c(F)c(F)c21,25 µg/mL

# System: Pseudomonas aeruginosa
# Assay: Inhibition of beta lactamase VIM in Pseudomonas aeruginosa 698 assessed as potentiation of ceftazidime-induced antibacterial activity by measuring ceftazidime MIC at 16 mg/L incubated for 18 hrs by broth dilution method (reference value: […] mg/L)
# Conditions: not given
row,Structure (SMILES),MIC
1,C[Si]1(C)OB(O)c2cc3c(c(F)c21)COB3O,64 µg/mL
2,C[Si]1(C)OB(O)c2ccc(F)c(F)c21,64 µg/mL
3,C[Si]1(C)OB(O)c2c(F)c(F)c(F)c(F)c21,64 µg/mL

# System: Pseudomonas aeruginosa
# Assay: Antibacterial activity against Pseudomonas aeruginosa ATCC 27853 assessed as diameter of zone inhibition measured after 18 hrs by CLSI disc diffusion method
# Assay type: functional, organism-based
# Conditions: not given
# Procedure, shortened: as §5
row,Structure (SMILES),diameter of the inhibition zone (DIZ)
1,C[Si]1(C)OB(O)c2cc3c(c(F)c21)COB3O,inactive
2,C[Si]1(C)OB(O)c2ccc(F)c(F)c21,inactive
3,C[Si]1(C)OB(O)c2c(F)c(F)c(F)c(F)c21,inactive

# System: Pseudomonas aeruginosa
# Assay: Antibacterial activity against Pseudomonas aeruginosa ATCC 27853 assessed as fold reduction of MIC in presence of efflux pump inhibitor PAbetaN incubated for 18 hrs microdilution method
# Assay type: functional
# Conditions: not given
# Procedure, shortened: as §2
row,Structure (SMILES),fold change (FC)
1,C[Si]1(C)OB(O)c2cc3c(c(F)c21)COB3O,8
2,C[Si]1(C)OB(O)c2ccc(F)c(F)c21,32
3,C[Si]1(C)OB(O)c2c(F)c(F)c(F)c(F)c21,16

# System: Acinetobacter baumannii
# Assay: Antibacterial activity against Acinetobacter baumannii ATCC 19606 assessed as fold reduction of MIC in presence of efflux pump inhibitor PAbetaN incubated for 18 hrs by broth microdilution method
# Assay type: functional
# Conditions: not given
# Procedure, shortened: as §2
row,Structure (SMILES),fold change (FC)
1,C[Si]1(C)OB(O)c2cc3c(c(F)c21)COB3O,8
2,C[Si]1(C)OB(O)c2ccc(F)c(F)c21,4
3,C[Si]1(C)OB(O)c2c(F)c(F)c(F)c(F)c21,4

# System: Staphylococcus epidermidis
# Assay: Antibacterial activity against Staphylococcus epidermidis ATCC 12228 measured after 18 hrs by CLSI broth dilution method
# Assay type: functional
# Conditions: ATCC 12228, 18 h
# Procedure, shortened: as §3
row,Structure (SMILES),MIC
1,C[Si]1(C)OB(O)c2cc3c(c(F)c21)COB3O,6.25 µg/mL
2,C[Si]1(C)OB(O)c2ccc(F)c(F)c21,50 µg/mL
3,C[Si]1(C)OB(O)c2c(F)c(F)c(F)c(F)c21,100 µg/mL

# From ChEMBL document CHEMBL4346672, “Antimicrobial and KPC/AmpC inhibitory activity of functionalized benzosiloxaboroles” (Eur J Med Chem, 2019)
